Measurements from PubChem BioAssay AID504383 (The Scripps Research Institute Molecular Screening Center, 2011).
Among all 2,500 compounds or so, about 1,200 (48%) were called active. So high a share suggests a set chosen from earlier hits. The list shows a part of the results. Unmarked numbers belong to inactive results.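 Rule for the calls: active = mean activation above the low control average plus 3 SD, as set in the primary screen (cut at about 12% in these data); inactive = the rest.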

Biological target: Troponin I, cardiac muscle (Homo sapiens) + Troponin T, cardiac muscle (Homo sapiens) + Troponin C, slow skeletal and cardiac muscles (Homo sapiens) (UniProt P19429+P45379+P63316)
Experiment: calcium sensitizers of cardiac thin filaments – biochemical, IANBD-TnC fluorescence, triplicate, confirmation (AID 504383);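 note: 0% = DMSO at 0.472 mM calcium and 100% = DMSO at 2.9 mM calcium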
Conditions: IANBD-labeled cardiac RTF, Ca2+ sensitivity fluorescence; at 7.2 µM; stronger effect = higher value; scaled from EC20 to saturating calcium; tested at EC20 calcium, 0.472 mM
Summary of the method: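 Material: labelled regulated thin filaments; Reagent: 0.472 mM calcium; Incubation: 15 min compound incubation with filaments at 25 °C; Detection: filament fluorescence intensity; Evaluation: fluorescence increase normalised to calcium controls; Benchmarks: low control EC20 calcium, high control EC100 calcium.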

Compound | activation
CCOc1cc(N(CC)CC)ccc1/C=C(/C#N)c1nc2ccccc2[nH]1 | 5.8%
COc1cccc2c1C(=O)c1c(O)c3c(c(O)c1C2=O)C[C@@](O)(C(=O)CO)C[C@@H]3OC1CC(N)C(O)C(C)O1 (some centres undefined) | 9.17%
O=C(COC(=O)C1CCC1)NCc1ccccc1 | 286% (active)
COC(=O)C(C)n1cnc2c(nnn2Cc2ccc(Cl)cc2)c1=O (centres undefined) | 12.4% (active)
O=C(Cc1ccccc1)Nn1c(O)c(/C=C2\C=Nc3ccccc32)sc1=S | 87.3% (active)
COC(=O)Cn1c(C)c(/C=C/c2cc[n+](C)cc2)c2ccccc21 | 12.8% (active)
CCOC(=O)c1sc(N)c(C#N)c1COC(=O)CNC(=O)c1ccccc1 | 8.8%
Cc1ccc(N=C2NC(=O)/C(=C/c3cn(C)c4ccccc34)S2)cc1C | 6.33%
NC(=O)c1cc2ccc(O)cc2oc1=NCc1ccccc1 | 6.57%
O=C1NC(=Nc2ccccc2Cl)S/C1=C\c1cc([N+](=O)[O-])ccc1O | 20.8% (active)
CCOC(=O)c1nc2cc3n(c(CC(C)C)c-2c1C)CC(C)=C3C | 1.31%
CN1CCCN(Cc2cccc3ccccc23)CC1 | 9.8%
CCn1c(NC(=O)Nc2cccc(C)c2C)cc2sccc21 | 12.6% (active)
S=C(NCCCN1CCOCC1)Nc1ccc(-c2nc3ccccc3[nH]2)cc1 | 17% (active)
C=CCNc1oc(COc2ccc(C)cc2)nc1C#N | 25.2% (active)
O=C(Nc1ccccc1OC(=O)c1ccccc1)c1ccccc1 | 235% (active)
Cc1oc(-c2ccccc2Cl)nc1CSc1nc2c(c(=O)[nH]1)CCC2 | 6.98%
Cc1ccc(CSc2nnc(SCC(=O)N/N=C/c3ccccc3OCC(=O)O)s2)cc1 | 15.5% (active)
CCN(CC)c1ccc2cc(C(=O)Nc3ccccn3)c(=O)oc2c1 | 7.83%
CCOC(=O)N1CCN(C(=S)Nc2ccccc2C)CC1 | 32.7% (active)
O=C(c1ccncc1)N(Cc1ccccc1)Cc1nc2ccccc2c(=O)[nH]1 | 9.24%
COc1ccc(Sc2ccc(-c3nc4cnccn4c3NC3CCCCC3)cc2OC)cc1 | 3.89%
COc1ccc(N2CC(C(=O)Nc3nc(-c4ccccc4)c(C(C)=O)s3)CC2=O)c(OC)c1 (centres undefined) | 12.4% (active)

Compound | activation
O=C(CCN1C(=O)/C(=C/c2ccccc2)SC1=S)NNC(=O)c1cccnc1 | 6.78%
COc1ccc2c(n1)Sc1nc3ccccc3nc1N2 | 6.52%
Cc1cccc(C)c1OCC(C)N (centres undefined) | 15.2% (active)
Cc1cccn2c(=O)c(/C=C3\SC(=S)NC3=O)c(NCCCN3CCOCC3)nc12 | 63.9% (active)
O[C@@H]1CN(C2CCCCC2)CC[C@H]1N1CCN(CCc2ccccc2)CC1 | 18.1% (active)
CC(Oc1ccc(F)cc1)C(=O)Nc1sc2c(c1C(=O)NCc1cccnc1)CCCC2 (centres undefined) | 83.6% (active)
COC(=O)c1cc(N2CCN(C)CC2)nc2ccccc12 | 9.59%
CCOc1cccc2c1OC(c1cc(OC)c(OC)c(OC)c1)N1N=C(c3ccc(C)o3)CC21 (centres undefined) | 11.7% (active)
C=CC[C@@H](CC(=O)N(CCO)Cc1ccccc1)C(=O)N[C@@H](COC(=O)[C@@H](CC=C)Cc1ccc(F)cc1)Cc1ccccc1 | 0.1%
COc1ccccc1N1CCN(C(=O)c2ccc(Cn3c(=O)[nH]c4ccsc4c3=O)cc2)CC1 | 125% (active)
CCOc1cc(/C=C2\NC(=O)NC2=O)cc([N+](=O)[O-])c1O | 8.6%
O=C1NC(=S)/C(=C\c2ccc(-c3ccccc3Cl)o2)S1 | 14.2% (active)
CCOCCc1nnc(NC(=O)COC)s1 | 3.67%
O=C(c1ccccc1)c1ccc(O)cc1O | 89.6% (active)
CC(C)n1cc(/C=C/c2cc[n+](C)cc2)c2ccccc21 | 31.7% (active)
COCCN(CCOC)Cc1c(O)ccc2c1O/C(=C\c1ccc(C)o1)C2=O | 3.93%
CC1=NN(c2ccc(C)c(C)c2)C(=O)/C1=C/c1ccc2c(c1)n(C)c(=O)n2C | 57.9% (active)
COc1cccc(N=C2NC(=O)/C(=C/c3cc([N+](=O)[O-])ccc3O)S2)c1 | 9.82%
CN1C(=O)c2cccc3c(N)ccc(c23)C1=O | 5.53%
Cc1ccnc(NC(=O)c2ccc(Br)s2)c1 | 5.46%
Cc1ccc(NC(=O)Cn2ccnc2)cc1C | 6.24%
CC(=O)Nc1ccccc1C(=O)C(=O)Nc1ccc(F)c(Cl)c1 | 7.61%
N#Cc1cc(C(=O)c2cc(F)ccc2O)cn(-c2nccs2)c1=O | 9.61%

Compound | activation
O=S(=O)([N-]c1nc2ccccc2nc1-[n+]1ccc(-c2ccncc2)cc1)c1ccccc1 | 4.89%
CC(C)(C)c1cc[n+](-c2[nH]c(=O)sc2/C=N/NC([S-])=Nc2ccccc2)cc1 | 5.34%
C/C(=N/Nc1ccnc2cc(Cl)ccc12)c1ccc(N)cc1 | 18.9% (active)
N#C/C(=C/c1ccc(N2CCOCC2)o1)C(=O)NC1CCCCC1 | -0.07%
O=C1NC(c2ccccc2)=C(c2nc3ccccc3s2)C(c2ccc(O)cc2)N1 (centres undefined) | 2.85%
CCC1C/C(=C\c2cc(OC)c(OC)cc2OC)C(=O)/C(=C/c2cc(OC)c(OC)cc2OC)C1 (centres undefined) | 21.3% (active)
CN(C)c1ccc(/C=C(/C#N)C(=O)Nc2nc3c(s2)CCN(Cc2ccccc2)C3)cc1 | 10.5%
CCC(C)[C@H](NC(=O)N1CCC(C)CC1)C(=O)OC (some centres undefined) | 11.1%
CCN(CC)c1ccc(/C=C/c2cccc[n+]2C)c(OC)c1 | 63.4% (active)
COc1ccc(N=Nc2nc3cc(Br)c(Br)cc3n2C)c(OC)c1 | 2020% (active)
O=[N+]([O-])c1ccc(N(c2ccccc2)c2ccccc2)cc1 | 14.5% (active)
CCOC(=O)[C@H]1[C@H]2COc3ccccc3[C@@H]2N2C(=O)CN(Cc3ccc(C)cc3)C(=O)[C@@]12C | 8.95%
CC/C(=N/Nc1cccc(C)c1)c1cnnc(SC)n1 | 12.7% (active)
CS(=O)(=O)N(CC(=O)N/N=C/c1ccco1)c1ccccc1Br | 116% (active)
CC(OC(=O)/C(C#N)=C/c1ccc(N(C)C)cc1)C(=O)N(C)c1ccccc1 (centres undefined) | 17.5% (active)
CCCC(=O)NCCCc1nc2ccccc2n1C | 124% (active)
CCN(CC)c1ccc(C=Nc2cc(C)ccc2C)c(O)c1 | 15.7% (active)
CCN(CC)c1ccc(/C=C2/SC(=O)N(C(C)C)C2=O)o1 | 15.2% (active)
CN(C)c1ccc(/C=C2\CCC/C(=C\c3ccccc3)C2=O)cc1 | 0.5%
Nc1nc2ccccc2n1CCOc1ccc(Br)cc1 | 12.1% (active)
COc1ccc(/C=C/c2nc3sc4c(c3c(=O)o2)CCC4)cc1 | 292% (active)
COc1ccc(CN=C2NC(=O)CC(C(=O)Nc3ccc(F)cc3)S2)cc1 (centres undefined) | 10.2%
C=CCn1c(COc2cccc(C)c2)nnc1SCn1nnc2ccccc2c1=O | 5.98%
